The source of these data is ChEMBL document CHEMBL1141756, “3-Nitropropionic acid (3-NPA), a potent antimycobacterial agent from endophytic fungi: is 3-NPA in some plants produced by endophytes?” (J Nat Prod, 2005).

The subject of assay [1] is Mycobacterium tuberculosis. In words: Antimycobacterial activity against Mycobacterium tuberculosis H37Ra by microplate alamar blue assay. The assay is classed as functional. In a few lines: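 MABA against M. tuberculosis H37Ra grown in Middlebrook 7H9 broth; MIC read. Isoniazid and kanamycin sulfate run as reference drugs in the same experiment as samples.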
(Resazurin is reduced to fluorescent resorufin, in cell work by metabolically active cells.)

Assay [2] has as its system Vero. In words: Cytotoxicity against african green monkey Vero cells at 419.8 uM. The class given is functional, cell-based. The conditions noted are these: Chlorocebus sabaeus. In a few lines:
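Vero cells tested at 419.8 µM using the Skehan colorimetric cytotoxicity method; ellipticine reference.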

In assay [3] the test system is NCI-H187. In words: Cytotoxicity against human NCI-H187 cells at 167.9 uM. The class given is functional, cell-based. In a few lines:
(§1)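 BC, KB and NCI-H187 cells tested at 167.9 µM using the Skehan colorimetric cytotoxicity method; ellipticine reference.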

In assay [4] the test system is KB. In words: Cytotoxicity against human KB cells at 167.9 uM. The assay is classed as functional, cell-based. The procedure, abridged:
as §1

The test system of the next assay is BC. In words: Cytotoxicity against human BC cells at 167.9 uM. The class given is functional, cell-based. The procedure, abridged:
as §1

The test system of assay [5] is Vero. Briefly: Cytotoxicity against african green monkey Vero cells. The class given is functional, cell-based. The conditions noted are these: Chlorocebus sabaeus. In a few lines:
(§2)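 Colorimetric cytotoxicity method (Skehan) on Vero, KB, NCI-H187 (small-cell lung cancer) and BC (breast cancer) cells; IC50 derived; ellipticine as reference compound.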

For assay [6], the system named is NCI-H187. In words: Cytotoxicity against human NCI-H187 cells. The class given is functional, cell-based. The procedure, abridged:
as §2

The test system of assay [7] is KB. In words: Cytotoxicity against human KB cells. The class given is functional, cell-based. The procedure, abridged:
as §2

The nature of assay [8]: Cytotoxicity against human BC cells. The assay is classed as functional, cell-based. In a few lines: as §2

Values after ≈ are worked out from the molar mass of the structure shown. Where a name gives a salt, the structure may show the parent alone. Active and inactive are the calls of the source.

For the compound `O=C(O)CC[N+](=O)[O-]`, in [1], the MIC – broadly, the smallest concentration in the dilution series that meets the test's criterion for growth inhibition – was 3.3 µM (≈ 0.393 µg/mL). In addition, the result in the assay on Vero [2], with NCI-H187 [3], in the assay with KB [4] and with BC was inactive.
Take `Cc1c2ccncc2c(C)c2c1[nH]c1ccccc12` [ELLIPTECINE]: the IC50 (in the assay with Vero [5]; in the assay with NCI-H187 [6]; in the assay on KB [7]; in assay [8]) was 0.8 µM throughout.
`NNC(=O)c1ccncc1` [ISONIAZID] had an MIC in assay [1] of 0.29 µM (≈ 0.0398 µg/mL).
In the case of `NC[C@H]1O[C@H](O[C@H]2[C@H](O)[C@@H](O[C@H]3O[C@H](CO)[C@@H](O)[C@H](N)[C@H]3O)[C@H](N)C[C@@H]2N)[C@H](O)[C@@H](O)[C@@H]1O` [KANAMYCIN SULFATE], the lowest concentration to inhibit growth in [1] (MIC) was 3.4 µM.
